The record followed here is ChEMBL document CHEMBL1141140, “Antifungal agents. 11. N-substituted derivatives of 1-[(aryl)(4-aryl-1H-pyrrol-3-yl)methyl]-1H-imidazole: synthesis, anti-Candida activity, and QSAR studies” (2005).

Holding throughout (type): functional
Assay [1] has as its system Candida albicans. The assay can be described thus: In vitro concentration causing 90% inhibition of Candida albicans with percentage of resistant strains %R = 50 (MIC > 64 ug/mL) at a range of 2-4 ug/mL.
In assay [2] the test system is Candida albicans. Briefly: In vitro minimal inhibitory concentration against Candida albicans with percentage of resistant strains %R = 50 (MIC > 64 ug/mL) at a range of 2-4 ug/mL.
The test system of assay [3] is Candida albicans. The assay can be described thus: In vitro concentration causing 50% inhibition of Candida albicans with percentage of resistant strains %R = 50 (MIC > 64 ug/mL) at a range of 2-4 ug/mL.
For assay [4], the system named is Candida albicans. Briefly: Ratio of the in vitro minimal inhibitory to that of bifonazole against Candida albicans (MIC(compound)/MIC(bifonazole)). In short, it runs like this: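 Broth microdilution per NCCLS M27-A2 against 12 Candida albicans strains (AIDS oropharyngeal, HIV vulvovaginitis isolates, ATCC 24433 and 20891, lab strains 3153 and CA2). Inoculum ~10^4 cells/mL in RPMI 1640, pH 7.0; DMSO stocks 6.4 mg/mL, twofold dilutions 0.016–64 μg/mL; read at 24 h, 28 °C, no visible growth. Mean MIC over strains converted to μmol/mL, divided by bifonazole MIC.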

The subject of assay [5] is Candida albicans. The assay can be described thus: In vitro minimal inhibitory concentration against Candida albicans with percentage of resistant strains %R = 0 (MIC > 64 ug/mL) at a range of 0.016-0.5 ug/mL.
Assay [6] has as its system Candida albicans. The assay can be described thus: In vitro concentration causing 90% inhibition of Candida albicans with percentage of resistant strains %R = 0 (MIC > 64 ug/mL) at a range of 0.016-0.5 ug/mL.
Assay [7] deals with Candida albicans. The assay can be described thus: In vitro concentration causing 50% inhibition of Candida albicans with percentage of resistant strains %R = 0 (MIC > 64 ug/mL) at a range of 0.016-0.5 ug/mL.
Assay [8] has as its system Candida albicans. Briefly: In vitro minimal inhibitory concentration against Candida albicans with percentage of resistant strains %R = 50 (MIC > 64 ug/mL) at a range of 2-16 ug/mL.
Assay [9] concerns Candida albicans. The assay can be described thus: In vitro concentration causing 50% inhibition of Candida albicans with percentage of resistant strains %R = 50 (MIC > 64 ug/mL) at a range of 2-16 ug/mL.
Assay [10] deals with Candida albicans. The assay can be described thus: In vitro concentration causing 90% inhibition of Candida albicans with percentage of resistant strains %R = 50 (MIC > 64 ug/mL) at a range of 2-16 ug/mL.
Assay [11] concerns Candida albicans. The assay can be described thus: In vitro minimal inhibitory concentration against Candida albicans with percentage of resistant strains %R = 33.33 (MIC > 64 ug/mL) at a range of 0.125-2 ug/mL.
Assay [12] has as its system Candida albicans. Briefly: In vitro concentration causing 90% inhibition of Candida albicans with percentage of resistant strains %R = 33.33 (MIC > 64 ug/mL) at a range of 0.125-2 ug/mL.
Assay [13] concerns Candida albicans. Briefly: In vitro concentration causing 50% inhibition of Candida albicans with percentage of resistant strains %R = 33.33 (MIC > 64 ug/mL) at a range of 0.125-2 ug/mL.
Assay [14] has as its system Candida albicans. Briefly: In vitro concentration causing 90% inhibition of Candida albicans with percentage of resistant strains %R = 16.6 (MIC > 64 ug/mL) at a range of 0.5-4 ug/mL.
For assay [15], the system named is Candida albicans. Briefly: In vitro concentration causing 50% inhibition of Candida albicans with percentage of resistant strains %R = 16.6 (MIC > 64 ug/mL) at a range of 0.5-4 ug/mL.
The test system of assay [16] is Candida albicans. Briefly: In vitro minimal inhibitory concentration against Candida albicans with percentage of resistant strains %R = 16.6 (MIC > 64 ug/mL) at a range of 0.5-4 ug/mL.
Assay [17] has as its system Candida albicans. The assay can be described thus: In vitro minimal inhibitory concentration against Candida albicans with percentage of resistant strains %R = 66 (MIC > 64 ug/mL) at a range of 0.25-2 ug/mL.
For assay [18], the system named is Candida albicans. The assay can be described thus: In vitro concentration causing 50% inhibition of Candida albicans with percentage of resistant strains %R = 66 (MIC > 64 ug/mL) at a range of 0.25-2 ug/mL.
Assay [19] concerns Candida albicans. Briefly: In vitro concentration causing 90% inhibition of Candida albicans with percentage of resistant strains %R = 66 (MIC > 64 ug/mL) at a range of 0.25-2 ug/mL.
The subject of assay [20] is Candida albicans. Briefly: In vitro concentration causing 50% inhibition of Candida albicans with percentage of resistant strains %R = 41.6 (MIC > 64 ug/mL) at a range of 0.062-0.125 ug/mL.
Assay [21] concerns Candida albicans. The assay can be described thus: In vitro minimal inhibitory concentration against Candida albicans with percentage of resistant strains %R = 41.6 (MIC > 64 ug/mL) at a range of 0.062-0.125 ug/mL.
The subject of assay [22] is Candida albicans. The assay can be described thus: In vitro concentration causing 90% inhibition of Candida albicans with percentage of resistant strains %R = 41.6 (MIC > 64 ug/mL) at a range of 0.062-0.125 ug/mL.

The structures appear in SMILES notation. Converted amounts (≈) assume the structure as drawn.

By MIC90 is commonly meant an inhibitory concentration at the 90% level, which refers to growth in some studies and to a panel of isolates in others. In general, MIC refers to the lowest concentration that inhibits growth of the organism. The term MIC50 denotes the lowest concentration that inhibits either 50% of growth or 50% of the strains tested, depending on the study. Low readings indicate higher susceptibility, high ones lower susceptibility. On to `COC(Cn1cc(-c2ccc(Cl)cc2)c(C(c2ccc(Cl)cc2Cl)n2ccnc2)c1)OC` (stereo unspecified), for which the MIC90 in the assay on Candida albicans [1] came out at 4 µg/mL (≈ 8.15 µM). The molecule also gave an MIC against Candida albicans [2] of 2.66 µg/mL (≈ 5.42 µM). In the assay with Candida albicans [3], this molecule had an MIC50 of 2 µg/mL (≈ 4.07 µM). The Ratio with Candida albicans [4] amounted to 0.48.
`Clc1ccc(-c2cn(CC3CC3)cc2C(c2ccccc2)n2ccnc2)cc1` (stereo unspecified) registered an MIC against Candida albicans [5] of 0.111 µg/mL (≈ 0.286 µM). Moreover, in the assay on Candida albicans [6], the MIC90 was found to be 0.125 µg/mL (≈ 0.322 µM). In the assay on Candida albicans [7], the MIC50 was found to be 0.016 µg/mL (≈ 0.0412 µM). Further, the Ratio with Candida albicans [4] was found to be 0.025.
`Clc1ccc(-c2cn(-c3ccccc3)cc2C(c2ccccc2)n2ccnc2)cc1` (stereo unspecified) gave an MIC in the assay on Candida albicans [8] of 7 µg/mL (≈ 17.1 µM). In addition, the MIC50 in the assay on Candida albicans [9] was found to be 4 µg/mL (≈ 9.76 µM). In the assay on Candida albicans [10], the MIC90 is 16 µg/mL (≈ 39 µM). Besides, the Ratio in the assay with Candida albicans [4] is listed as 1.5.
For `C=CCn1cc(-c2ccc(Cl)cc2)c(C(c2ccccc2)n2ccnc2)c1` (stereo unspecified), the MIC against Candida albicans [5] was 0.082 µg/mL (≈ 0.219 µM). In addition, the MIC90 in the assay on Candida albicans [6] was 0.25 µg/mL (≈ 0.669 µM). The molecule further had an MIC50 with Candida albicans [7] of 0.016 µg/mL (≈ 0.0428 µM). Further, the Ratio with Candida albicans [4] is on record as 0.019.
In turn, `CCn1cc(-c2ccc(Cl)c(Cl)c2)c(C(c2ccc(C)cc2)n2ccnc2)c1` (stereo unspecified) registered an MIC in the assay on Candida albicans [11] of 2.18 µg/mL (≈ 5.31 µM). In the assay with Candida albicans [12], this molecule registered an MIC90 of 2 µg/mL (≈ 4.87 µM). Moreover, the MIC50 with Candida albicans [13] turned out to be 2 µg/mL (≈ 4.87 µM). Moreover, the Ratio with Candida albicans [4] is on record as 0.47.
In the assay with Candida albicans [14], `COC(=O)/C=C/n1cc(-c2ccc(Cl)cc2)c(C(c2ccccc2)n2ccnc2)c1` (stereo unspecified) yielded an MIC90 of 4 µg/mL (≈ 9.57 µM). In addition, the MIC50 in the assay with Candida albicans [15] came out at 2 µg/mL (≈ 4.79 µM). The MIC against Candida albicans [16] is 1.62 µg/mL (≈ 3.88 µM). Further, the Ratio with Candida albicans [4] amounted to 0.34.
As to `C=Cn1cc(-c2ccc(Cl)cc2)c(C(c2ccccc2)n2ccnc2)c1` (stereo unspecified), the MIC against Candida albicans [5] worked out at 0.125 µg/mL (≈ 0.347 µM). The molecule also registered an MIC90 with Candida albicans [6] of 0.25 µg/mL (≈ 0.695 µM). This molecule came in with an MIC50 against Candida albicans [7] of 0.032 µg/mL (≈ 0.0889 µM). For the same molecule, the Ratio in the assay with Candida albicans [4] was 0.031.
Molecule `CCCn1cc(-c2ccc(Cl)cc2)c(C(c2ccc(Cl)cc2Cl)n2ccnc2)c1` (stereo unspecified) gave an MIC in the assay on Candida albicans [17] of 8.56 µg/mL (≈ 19.2 µM). Also, the MIC50 in the assay on Candida albicans [18] came to 1 µg/mL (≈ 2.25 µM). The same molecule displayed an MIC90 in the assay on Candida albicans [19] of 32 µg/mL (≈ 71.9 µM). For the same molecule, the Ratio in the assay with Candida albicans [4] stood at 1.7.
For `Cn1cc(-c2ccc(Cl)cc2)c(C(c2ccccc2)n2ccnc2)c1` (stereo unspecified), in the assay on Candida albicans [20], the MIC50 is 0.062 µg/mL (≈ 0.178 µM). Besides, the MIC against Candida albicans [21] came to 0.097 µg/mL (≈ 0.279 µM). In the assay on Candida albicans [22], this molecule came in with an MIC90 of 0.125 µg/mL (≈ 0.359 µM). The Ratio in the assay with Candida albicans [4] worked out at 0.025.
